This passage reports IC50 and inhibition results from ChEMBL document CHEMBL1157800, “Hasubanan alkaloids with delta-opioid binding affinity from the aerial parts of Stephania japonica” (J Nat Prod, 2010).

What all share (format): cell membranes
Experiment [1] has as its target Delta-type opioid receptor (Homo sapiens, UniProt P41143). The experiment can be described thus: Displacement of [3H]deltorphin-2 from human delta opioid receptor expressed in HEK293 cell membrane. On the technique in general: In a radioligand displacement assay an active substance lowers the binding of a labelled ligand.
The target in experiment [2] is Mu-type opioid receptor (Homo sapiens) (UniProt P35372). In words: Displacement of [3H]naloxone from mu opioid receptor expressed in CHO cell membrane at 10 uM. In a few lines:
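Filtration binding with recombinant human µ receptor CHO cell membranes (0.017 mg/mL) and [3H]-naloxone (0.66 nM). Buffer: 50 mM Tris, 10 mM MgCl2, 1 mM EDTA, pH 7.4. Incubated 90 min, including 60 min shaking, at ca. 23 °C. Harvested onto PEI-presoaked GF/B mats, oven-dried at 50 °C, then liquid scintillation counted.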

For experiment [3], the target named is Kappa-type opioid receptor (Homo sapiens) (UniProt P41145). In words: Displacement of [3H]naloxone from kappa opioid receptor expressed in HEK293 cell membrane at 10 uM.
Chain of Kappa-type opioid receptor (Homo sapiens) (P41145 whole entry): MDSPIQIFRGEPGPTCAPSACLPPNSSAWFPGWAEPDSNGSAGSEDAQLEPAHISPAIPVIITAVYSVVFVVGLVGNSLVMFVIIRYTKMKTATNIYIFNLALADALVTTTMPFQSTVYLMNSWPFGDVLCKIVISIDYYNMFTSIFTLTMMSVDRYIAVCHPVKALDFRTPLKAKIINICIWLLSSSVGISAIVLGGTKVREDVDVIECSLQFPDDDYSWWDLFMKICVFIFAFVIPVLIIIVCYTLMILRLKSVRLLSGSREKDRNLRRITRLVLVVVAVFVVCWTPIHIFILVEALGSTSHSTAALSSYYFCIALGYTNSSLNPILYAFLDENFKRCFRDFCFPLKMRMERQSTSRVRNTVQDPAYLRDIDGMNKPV

Chain of Delta-type opioid receptor (P41143 whole entry): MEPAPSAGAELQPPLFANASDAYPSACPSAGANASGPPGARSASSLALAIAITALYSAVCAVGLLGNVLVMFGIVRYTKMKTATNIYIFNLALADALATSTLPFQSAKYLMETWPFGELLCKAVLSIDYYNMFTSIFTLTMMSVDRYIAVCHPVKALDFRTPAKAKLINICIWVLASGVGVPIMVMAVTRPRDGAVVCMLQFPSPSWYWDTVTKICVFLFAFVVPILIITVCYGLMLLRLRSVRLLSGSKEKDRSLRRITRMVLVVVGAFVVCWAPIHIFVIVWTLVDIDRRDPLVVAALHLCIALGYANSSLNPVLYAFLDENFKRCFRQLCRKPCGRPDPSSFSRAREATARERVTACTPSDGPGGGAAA
Chain of Mu-type opioid receptor (Homo sapiens) (P35372 whole entry): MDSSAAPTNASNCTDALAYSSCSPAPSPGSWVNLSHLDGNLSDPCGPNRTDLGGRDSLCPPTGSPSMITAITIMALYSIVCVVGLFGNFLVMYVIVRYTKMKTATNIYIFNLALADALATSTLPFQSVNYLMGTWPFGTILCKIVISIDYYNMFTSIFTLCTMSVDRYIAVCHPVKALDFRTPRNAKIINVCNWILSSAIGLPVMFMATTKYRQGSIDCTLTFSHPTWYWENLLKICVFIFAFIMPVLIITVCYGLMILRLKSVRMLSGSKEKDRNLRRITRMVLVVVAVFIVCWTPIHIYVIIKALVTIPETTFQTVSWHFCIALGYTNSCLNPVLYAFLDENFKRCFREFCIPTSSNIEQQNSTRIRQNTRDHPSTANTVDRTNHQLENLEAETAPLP

In experiment [1], `COc1ccc2c(c1O)[C@@]13CCN(C)[C@@]14C[C@@H]2O[C@]4(OC)[C@@H](OC)[C@@H](O)C3` registered a half-inhibitory concentration (IC50) of 2.1 µM. For the same compound, the inhibition amounted to 68% in experiment [2] and 0% in experiment [3].

Regarding `COC1=C(OC)[C@]23CCc4ccc(OC)c(O)c4[C@@]2(CC1=O)CC(=O)N3C`, the half-inhibitory concentration (IC50) in experiment [1] amounted to 17 µM. The inhibition is 49% in experiment [2] and 0% in experiment [3].

For `COc1ccc2c(c1O)[C@@]13CC(=O)N(C)[C@@]14C[C@@H]2O[C@]4(OC)[C@@H](OC)[C@@H](OC(=O)/C=C/c1ccccc1)C3`, in experiment [1], the IC50 stood at 5.1 µM. Moreover, the values for the inhibition in experiment [2] and in experiment [3] were 74% and 0%, respectively.

`COC1=C(OC)[C@]23CCc4ccc(OC)c(O)c4[C@]2(CCN3C)CC1=O` [AKNADININE] came in with an IC50 in experiment [1] of 46 µM. Further, the results for the inhibition in experiment [2] and in experiment [3] were 68% and 0%, respectively.

In turn, `COc1ccc2c(c1O)[C@@]13CCN(C)[C@@]14C[C@@H]2O[C@]4(OC)[C@@H](O)[C@@H](OC(=O)/C=C/c1ccccc1)C3` registered an IC50 in experiment [1] of 2.5 µM. For the same compound, the inhibition in experiment [2] was 54%; in experiment [3], 0%.

The compound `COC1=CC[C@]23CCN(C)[C@@]24C[C@H](O[C@@]14O)c1ccc(OC)c(O)c13` [PROSTEPHABYSSINE] displayed an IC50 in experiment [1] of 5.5 µM. Also, the inhibition is 67% in experiment [2] and 0% in experiment [3].

`COc1ccc2c(c1O)[C@@]13CCN(C)[C@@]14C[C@@H]2O[C@]4(O)[C@@H](OC)[C@@H](O)C3` [LONGANINE] had an IC50 in experiment [1] of 0.7 µM. In addition, the inhibition in experiment [2] stood at 68%; in experiment [3] it was 0%.

`COc1ccc(/C=C/C(=O)O[C@H]2C[C@]34CCN(C)[C@@]35C[C@H](O[C@]5(OC)[C@H]2OC)c2ccc(OC)c(O)c24)cc1O` showed an IC50 in experiment [1] of 11.3 µM. Moreover, the results for the inhibition in experiment [2] and in experiment [3] were 56% and 0%, respectively.

In the case of `COC1=C2[C@@H]3Cc4ccc(OC)c(O)c4[C@]2(CCN3)C[C@H](O)[C@@H]1O` [SINOCOCULINE], the half-inhibitory concentration (IC50) in experiment [1] was 37 µM. Further, the inhibition in experiment [2] was determined as 54%; in experiment [3] it was 0%.

Usually IC50 stands for the concentration needed to halve the response being measured. A low value points to greater potency in that assay. Usually inhibition stands for the percentage by which the read-out fell short of the control. A high value points to strong suppression.
